In ChEMBL document CHEMBL4270603, “Computer-aided drug discovery: Novel 3,9-disubstituted eudistomin U derivatives as potent antibacterial agents” (Eur J Med Chem, 2018):
≈ marks a conversion by molar mass, not a printed value. Calls of active or inactive are those of the source. The rule behind the calls is not given here.

How the values were obtained:
[1] = system: Staphylococcus aureus; test: Antibacterial activity against Staphylococcus aureus CGMCC 1.8721 measured after 12 to 14 hrs; type: functional
Summary of the method: (§1)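 Twofold (double) dilution method for in vitro antibacterial activity, with fosfomycin sodium, ciprofloxacin and propineb as positive controls.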

[2] = system: Ralstonia solanacearum; test: Antibacterial activity against Ralstonia solanacearum CGMCC 1.12711 measured after 12 to 14 hrs; type: functional
Summary of the method: (§2)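 In vitro double dilution method, run alongside fosfomycin sodium, ciprofloxacin and propineb as positive controls.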

[3] = system: Bacillus cereus; test: Antibacterial activity against Bacillus cereus CGMCC 1.1846 measured after 12 to 14 hrs; type: functional; summary of the method: as §1
[4] = system: Staphylococcus aureus; test: Antibacterial activity against methicillin-resistant Staphylococcus aureus ATCC 43300 measured after 12 to 14 hrs; type: functional; summary of the method: as §2
[5] = system: Bacillus cereus; test: Potency index, ratio of ciprofloxacin MIC to test compound MIC for Bacillus cereus CGMCC 1.1846; type: functional
[6] = system: Staphylococcus aureus; test: Induction of morphological changes in Staphylococcus aureus assessed as appearance of irregular cell surface at 1.5625 micromol/l after 1 hr by scanning electron microscopic analysis; type: functional, organism-based
Summary of the method: (§3)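 Cell-surface morphology of compound-treated S. aureus was imaged by scanning electron microscopy and compared with an untreated blank group.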

[7] = system: Ralstonia solanacearum; test: Potency index, ratio of propineb MIC to test compound MIC for Ralstonia solanacearum CGMCC 1.12711; type: functional
[8] = system: Staphylococcus aureus; test: Induction of morphological changes in Staphylococcus aureus assessed as appearance of rough cell surface at 1.5625 micromol/l after 1 hr by scanning electron microscopic analysis; type: functional, organism-based; summary of the method: as §3
[9] = system: Staphylococcus aureus; test: Bactericidal activity against Staphylococcus aureus assessed as disruption of bacterial membrane at 1.5625 micromol/l after 1 hr by Hoechst/propidium iodide staining based fluorescence microscopic analysis; type: functional, organism-based
Summary of the method: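 S. aureus cells were incubated with compound for 1 h, then dual-stained with Hoechst and propidium iodide and imaged by fluorescence microscopy, with untreated cells as the control. Hoechst enters intact cells and gives blue fluorescence. PI gives red fluorescence only when the membrane is disrupted. Blue, red and merged channels were compared.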

[10] = system: Staphylococcus aureus; test: Potency index, ratio of ciprofloxacin MIC to test compound MIC for methicillin-resistant Staphylococcus aureus ATCC 43300; type: functional
[11] = system: Staphylococcus aureus; test: Induction of morphological changes in Staphylococcus aureus assessed as disruption of cell membrane at 0.5 MIC after 1 hr by transmission electron microscopic analysis; type: functional, organism-based; details: 0.5 M
Summary of the method: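 S. aureus cells were exposed to compound for 1 h, then imaged by transmission electron microscopy for cell-membrane boundary integrity, with untreated cells as the comparison.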

[12] = system: Calf thymus DNA; test: Binding affinity to calf thymus DNA by isothermal titration calorimetric method; type: nucleic-acid assay, Bos taurus
Summary of the method: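 DNA was titrated with compound by isothermal titration calorimetry at 298 K. Heat flow was recorded over time, and thermodynamic constants were obtained by fitting to an independent binding model.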

Row | SMILES | MIC [1] | MIC [2] | MIC [3] | MIC [4] | Ratio [5] | Activity [6] | Ratio [7] | Activity [8] | Activity [9] | Ratio [10] | Activity [11] | Kd [12] | Ka ([12]; Bos taurus)
1 | COC(=O)c1cc2c3ccccc3n(Cc3ccccc3C)c2c(-c2cn(C(C)=O)c3ccccc23)n1 | > 100 µM | > 100 µM | 100 µM (≈ 48.8 µg/mL) | > 100 µM | – | – | – | – | – | – | – | – | –
2 | COC(=O)c1cc2c([nH]c3ccccc32)c(-c2cn(C(C)=O)c3ccccc23)n1 | > 100 µM | > 100 µM | > 100 µM | > 100 µM | – | – | – | – | – | – | – | – | –
3 | OCc1cc2c3ccccc3n(Cc3cccc(C(F)(F)F)c3)c2c(-c2c[nH]c3ccccc23)n1 | 3.12 µM (≈ 1.47 µg/mL) | 3.12 µM (≈ 1.47 µg/mL) | 3.12 µM (≈ 1.47 µg/mL) | 12.5 µM (≈ 5.89 µg/mL) | 2 | – | – | – | – | – | – | – | –
4 | COC(=O)c1cc2c3ccccc3n(Cc3ccc(C)cc3)c2c(-c2cn(C(C)=O)c3ccccc23)n1 | > 100 µM | > 100 µM | > 100 µM | > 100 µM | – | – | – | – | – | – | – | – | –
5 | OCc1cc2c3ccccc3n(Cc3ccccc3C(F)(F)F)c2c(-c2c[nH]c3ccccc23)n1 | 50 µM (≈ 23.6 µg/mL) | 50 µM (≈ 23.6 µg/mL) | 50 µM (≈ 23.6 µg/mL) | 100 µM (≈ 47.1 µg/mL) | – | – | – | – | – | – | – | – | –
6 | O=C(O)c1cn(C2CC2)c2cc(N3CCNCC3)c(F)cc2c1=O [CIPROFLOXACIN] | 3.12 µM (≈ 1.04 µg/mL) | 3.12 µM (≈ 1.04 µg/mL) | 6.25 µM (≈ 2.07 µg/mL) | 12.5 µM (≈ 4.14 µg/mL) | – | – | – | – | – | – | – | – | –
7 | COC(=O)c1cc2c3ccccc3n(Cc3ccc(Cl)cc3)c2c(-c2cn(C(C)=O)c3ccccc23)n1 | > 100 µM | > 100 µM | > 100 µM | > 100 µM | – | – | – | – | – | – | – | – | –
8 | COC(=O)c1cc2c3ccccc3n(Cc3ccc(Br)cc3)c2c(-c2cn(C(C)=O)c3ccccc23)n1 | > 100 µM | > 100 µM | > 100 µM | > 100 µM | – | – | – | – | – | – | – | – | –
9 | Cc1cccc(Cn2c3ccccc3c3cc(CO)nc(-c4c[nH]c5ccccc45)c32)c1 | 3.12 µM (≈ 1.3 µg/mL) | 3.12 µM (≈ 1.3 µg/mL) | 3.12 µM (≈ 1.3 µg/mL) | 100 µM (≈ 41.8 µg/mL) | 2 | – | – | – | – | – | – | – | –
10 | Cc1ccc(Cn2c3ccccc3c3cc(CO)nc(-c4c[nH]c5ccccc45)c32)cc1 | 25 µM (≈ 10.4 µg/mL) | 12.5 µM (≈ 5.22 µg/mL) | 25 µM (≈ 10.4 µg/mL) | 25 µM (≈ 10.4 µg/mL) | – | – | – | – | – | – | – | – | –
11 | OCc1cc2c3ccccc3n(Cc3ccc(Br)cc3)c2c(-c2c[nH]c3ccccc23)n1 | 3.12 µM (≈ 1.51 µg/mL) | 1.56 µM (≈ 0.754 µg/mL) | 3.12 µM (≈ 1.51 µg/mL) | 3.12 µM (≈ 1.51 µg/mL) | 2 | Active | 16 | Active | Active | 4 | Active | 553 nM | 1.81 ×10⁶ /M
12 | OCc1cc2c3ccccc3n(Cc3cccc(F)c3)c2c(-c2c[nH]c3ccccc23)n1 | 25 µM (≈ 10.5 µg/mL) | 50 µM (≈ 21.1 µg/mL) | 50 µM (≈ 21.1 µg/mL) | > 100 µM | – | – | – | – | – | – | – | – | –
13 | C[C@@H]1O[C@@H]1P(=O)(O)O [PHOSPHOMYCIN DISODIUM] | 100 µM | 50 µM | 25 µM | 50 µM | – | – | – | – | – | – | – | – | –
14 | OCc1cc2c3ccccc3n(Cc3ccccc3Cl)c2c(-c2c[nH]c3ccccc23)n1 | 25 µM (≈ 10.9 µg/mL) | 25 µM (≈ 10.9 µg/mL) | 50 µM (≈ 21.9 µg/mL) | > 100 µM | – | – | – | – | – | – | – | – | –
15 | COC(=O)c1cc2c3ccccc3n(Cc3ccccc3Cl)c2c(-c2cn(C(C)=O)c3ccccc23)n1 | 100 µM (≈ 50.8 µg/mL) | > 100 µM | > 100 µM | > 100 µM | – | – | – | – | – | – | – | – | –
16 | COC(=O)c1cc2c3ccccc3n(Cc3ccccc3)c2c(-c2cn(C(C)=O)c3ccccc23)n1 | > 100 µM | > 100 µM | > 100 µM | > 100 µM | – | – | – | – | – | – | – | – | –
17 | COC(=O)c1cc2c3ccccc3n(Cc3ccc(F)cc3)c2c(-c2cn(C(C)=O)c3ccccc23)n1 | > 100 µM | > 100 µM | > 100 µM | > 100 µM | – | – | – | – | – | – | – | – | –
